We go through 2 compounds from paper PMC7203960 (ACS Omega, 2020).

One may read the IC50 as the concentration that gives 50% inhibition.

Series [1] can be described thus: Radical scavenging activity by DPPH method. In a few lines: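 DPPH (1.6 mg in 50 mL DMSO), 1.5 mL, was mixed with 1.5 mL of test compound at 100 μg/mL. The mixture stood 45 min at ambient temperature in the dark, then absorbance was read at 517 nm. Blank DPPH solution served as control. Scavenging % was computed from control and sample absorbances, in triplicate.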
(In general: The DPPH test is a chemical assay of radical scavenging.)

The nature of series [2]: CellTiter-Glo luminescent cell viability assay, non-cancerous cell line MRC5. In kind it is cell-based. As to conditions: human, MRC5 cells (non-cancerous cell line). In a few lines: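 Test compounds were made up as 100 mM DMSO stocks and diluted to 0.1 mM in sterile PBS. Cells were seeded at 1500 cells/well in 384-well plates and held 24 h before 72 h exposure. Viability was read by CellTiter-Glo luminescence on a microplate reader.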
(In ATP-based viability assays light output follows the ATP content of the culture.)

Series [3] deals with AsPC1. The series is described as follows: CellTiter-Glo luminescent cell viability assay, AsPC1. It is filed as cell-based. As to conditions: Homo sapiens, ASPC1, 72 h, read-out: IC50 AsPC1. In a few lines: (§1)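 AsPC1 and SW1990 human pancreatic cancer cells were obtained from ATCC and grown in RPMI with FBS, penicillin 100 IU/mL and streptomycin 100 μg/mL at 37 °C in 5% CO2. Compounds were made up as 100 mM DMSO stocks and diluted to 0.1 mM in sterile PBS. Cells were seeded at 1500 cells/well, held 24 h, then treated 72 h. Viability was read by CellTiter-Glo luminescence, in triplicate.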

Series [4] concerns SW1990. In words: CellTiter-Glo luminescent cell viability assay, SW1990. The following applies: Homo sapiens, SW1990, 72 h, read-out: IC50 SW1990. In kind it is cell-based. In a few lines:
as §1

Take `O=C1O[C@H]([C@@H](O)CO)C(O)=C1O` [AA, ascorbic acid]: the “% scavenging (DPPH)” value in series [1] (100 μg/mL, 45 min incubation, absorbance at 517 nm, triplicate) amounted to 88.75 ± 0.89%. In addition, the IC50 in series [1] (read-out: IC50 (DPPH radical scavenging), DPPH method) is 170 µM.

With `Nc1ccn([C@@H]2O[C@H](CO)[C@@H](O)C2(F)F)c(=O)n1` [gemcitabine], the IC50 at 72 h in series [2] was 54.17 ± 0.2 µM. Also, the IC50 in series [3] worked out at 39.3 ± 4.44 µM; in series [4], 35.1 ± 1.78 µM.
